Assay results from ChEMBL document CHEMBL4811269, “Design, synthesis and antibacterial evaluation of novel C-11, C-9 or C-2'-substituted 3-O-descladinosyl-3-ketoclarithromycin derivatives” (Bioorg Med Chem Lett, 2021).
Converted amounts (≈) assume the structure as drawn.

Experiments:
Format in all cases: functional
Bacillus subtilis = test: Antibacterial activity against penicillin-susceptible Bacillus subtilis ATCC9372 by broth microdilution method
Summary of the method: (§1)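 MIC determined by standard broth microdilution per NCCLS recommendations, read as minimal inhibitory concentration in µg/mL. Standard ATCC strains tested alongside the other panel strains, with clarithromycin and azithromycin as reference agents.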

Staphylococcus aureus [1] = test: Antibacterial activity against penicillin-resistant Staphylococcus aureus ATCC 31007 by broth microdilution method
Summary of the method: (§2)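 MIC by standard NCCLS broth microdilution against resistant S. aureus strains, reported in µg/mL. Clarithromycin and azithromycin were run alongside as references.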

Staphylococcus aureus [2] = test: Antibacterial activity against methicillin-resistant Staphylococcus aureus ATCC 43300 by broth microdilution method; summary of the method: as §2
Pseudomonas aeruginosa = test: Antibacterial activity against penicillin-susceptible Pseudomonas aeruginosa ATCC 27853 by broth microdilution method; summary of the method: as §1
Streptococcus pneumoniae [3] = test: Antibacterial activity against erythromycin-resistant Streptococcus pneumoniae AB11 by broth microdilution method
Summary of the method: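 MIC by standard NCCLS broth microdilution, reported in µg/mL. The strain expresses the ermB and mefA genes. Clarithromycin and azithromycin were run alongside as references.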

Streptococcus pyogenes = test: Antibacterial activity against erythromycin-resistant Streptococcus pyogenes R1 by broth microdilution method
Summary of the method: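 MIC by standard NCCLS broth microdilution, reported in µg/mL. The strain is a clinically isolated erythromycin-resistant strain. Clarithromycin and azithromycin were run alongside as references.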

Staphylococcus aureus [4] = test: Antibacterial activity against erythromycin-susceptible Staphylococcus aureus ATCC 25923 by broth microdilution method; summary of the method: as §1
Streptococcus pneumoniae [5] = test: Antibacterial activity against erythromycin-resistant Streptococcus pneumoniae B1 by broth microdilution method
Summary of the method: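 MIC by standard NCCLS broth microdilution, reported in µg/mL. The strain expresses the ermB gene. Clarithromycin and azithromycin were run alongside as references.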

SMILES	MIC (Bacillus subtilis) [µg/mL]	MIC (Staphylococcus aureus [1]) [µg/mL]	MIC (Staphylococcus aureus [2]) [µg/mL]	MIC (Pseudomonas aeruginosa) [µg/mL]	MIC (Streptococcus pneumoniae [3]) [µg/mL]	MIC (Streptococcus pyogenes) [µg/mL]	MIC (Staphylococcus aureus [4]) [µg/mL]	MIC (Streptococcus pneumoniae [5]) [µg/mL]
CCOc1ccc(C(=O)O[C@@H]2[C@H](C)CN(C)CCOC(=O)[C@H](C)C(=O)[C@H](C)[C@@H](O[C@@H]3O[C@H](C)C[C@H](N(C)C)[C@H]3OC(=O)c3ccc(OCC)cc3)[C@](C)(OC)C[C@H]2C)cc1	> 128	> 256	> 256	> 128	> 256	> 256	128 (≈ 152 µM)	> 256
CO[C@]1(C)C[C@@H](C)[C@H](OC(=O)c2ccc([N+](=O)[O-])cc2)[C@H](C)CN(C)CCOC(=O)[C@H](C)C(=O)[C@H](C)[C@H]1O[C@@H]1O[C@H](C)C[C@H](N(C)C)[C@H]1OC(=O)c1ccc([N+](=O)[O-])cc1	> 128	> 256	> 256	> 128	> 256	> 256	64 (≈ 75.9 µM)	> 256
CO[C@]1(C)C[C@@H](C)[C@H](OC(=O)c2ccccc2Br)[C@H](C)CN(C)CCOC(=O)[C@H](C)C(=O)[C@H](C)[C@H]1O[C@@H]1O[C@H](C)C[C@H](N(C)C)[C@H]1OC(=O)c1ccccc1Br	> 128	> 256	> 256	> 128	> 256	> 256	128 (≈ 141 µM)	> 256
CO[C@]1(C)C[C@@H](C)[C@H](OC(=O)c2ccc(Br)cc2)[C@H](C)CN(C)CCOC(=O)[C@H](C)C(=O)[C@H](C)[C@H]1O[C@@H]1O[C@H](C)C[C@H](N(C)C)[C@H]1OC(=O)c1ccc(Br)cc1	> 128	> 256	> 256	> 128	> 256	> 256	128 (≈ 141 µM)	> 256
CC[C@H]1OC(=O)[C@H](C)[C@@H](O[C@H]2C[C@@](C)(OC)[C@@H](O)[C@H](C)O2)[C@H](C)[C@@H](O[C@@H]2O[C@H](C)C[C@H](N(C)C)[C@H]2O)[C@](C)(O)C[C@@H](C)CN(C)[C@H](C)[C@@H](O)[C@]1(C)O [AZITHROMYCIN]	≤ 0.25	> 256	> 256	32 (≈ 42.7 µM)	128 (≈ 171 µM)	256 (≈ 342 µM)	≤ 0.25	> 256
CO[C@]1(C)C[C@@H](C)[C@H](OC(=O)c2cc(Cl)cc(Cl)c2)[C@H](C)CN(C)CCOC(=O)[C@H](C)C(=O)[C@H](C)[C@H]1O[C@@H]1O[C@H](C)C[C@H](N(C)C)[C@H]1OC(=O)c1cc(Cl)cc(Cl)c1	> 128	> 256	> 256	> 128	> 256	> 256	128 (≈ 144 µM)	> 256
CCCc1ccc(C(=O)O[C@@H]2[C@H](C)CN(C)CCOC(=O)[C@H](C)C(=O)[C@H](C)[C@@H](O[C@@H]3O[C@H](C)C[C@H](N(C)C)[C@H]3OC(=O)c3ccc(CCC)cc3)[C@](C)(OC)C[C@H]2C)cc1	> 128	> 256	> 256	> 128	> 256	> 256	64 (≈ 76.5 µM)	> 256
COc1cccc(C(=O)O[C@@H]2[C@H](C)CN(C)CCOC(=O)[C@H](C)C(=O)[C@H](C)[C@@H](O[C@@H]3O[C@H](C)C[C@H](N(C)C)[C@H]3OC(=O)c3cccc(OC)c3)[C@](C)(OC)C[C@H]2C)c1	> 128	> 256	> 256	> 128	> 256	> 256	128 (≈ 157 µM)	> 256
CCc1ccc(C(=O)O[C@@H]2[C@H](C)CN(C)CCOC(=O)[C@H](C)C(=O)[C@H](C)[C@@H](O[C@@H]3O[C@H](C)C[C@H](N(C)C)[C@H]3OC(=O)c3ccc(CC)cc3)[C@](C)(OC)C[C@H]2C)cc1	> 128	> 256	> 256	> 128	> 256	> 256	64 (≈ 79.1 µM)	> 256
CO[C@]1(C)C[C@@H](C)[C@H](OC(=O)c2cccc(Cl)c2)[C@H](C)CN(C)CCOC(=O)[C@H](C)C(=O)[C@H](C)[C@H]1O[C@@H]1O[C@H](C)C[C@H](N(C)C)[C@H]1OC(=O)c1cccc(Cl)c1	> 128	> 256	> 256	> 128	> 256	> 256	64 (≈ 77.9 µM)	> 256
CO[C@]1(C)C[C@@H](C)[C@H](OC(=O)c2cccc([N+](=O)[O-])c2)[C@H](C)CN(C)CCOC(=O)[C@H](C)C(=O)[C@H](C)[C@H]1O[C@@H]1O[C@H](C)C[C@H](N(C)C)[C@H]1OC(=O)c1cccc([N+](=O)[O-])c1	> 128	> 256	> 256	> 128	> 256	> 256	128 (≈ 152 µM)	> 256
COc1ccc(C(=O)O[C@@H]2[C@H](C)CN(C)CCOC(=O)[C@H](C)C(=O)[C@H](C)[C@@H](O[C@@H]3O[C@H](C)C[C@H](N(C)C)[C@H]3OC(=O)c3ccc(OC)cc3)[C@](C)(OC)C[C@H]2C)cc1	> 128	> 256	> 256	> 128	> 256	> 256	64 (≈ 78.7 µM)	> 256
CO[C@]1(C)C[C@@H](C)[C@H](OC(=O)c2cccc(C)c2)[C@H](C)CN(C)CCOC(=O)[C@H](C)C(=O)[C@H](C)[C@H]1O[C@@H]1O[C@H](C)C[C@H](N(C)C)[C@H]1OC(=O)c1cccc(C)c1	> 128	> 256	> 256	> 128	> 256	> 256	128 (≈ 164 µM)	> 256
CO[C@]1(C)C[C@@H](C)[C@H](OC(=O)c2cccc(F)c2)[C@H](C)CN(C)CCOC(=O)[C@H](C)C(=O)[C@H](C)[C@H]1O[C@@H]1O[C@H](C)C[C@H](N(C)C)[C@H]1OC(=O)c1cccc(F)c1	> 128	> 256	> 256	> 128	> 256	> 256	128 (≈ 162 µM)	> 256
CO[C@]1(C)C[C@@H](C)[C@H](OC(=O)c2ccc(F)cc2)[C@H](C)CN(C)CCOC(=O)[C@H](C)C(=O)[C@H](C)[C@H]1O[C@@H]1O[C@H](C)C[C@H](N(C)C)[C@H]1OC(=O)c1ccc(F)cc1	> 128	> 256	> 256	> 128	> 256	> 256	128 (≈ 162 µM)	> 256
CC[C@H]1OC(=O)[C@H](C)[C@@H](O[C@H]2C[C@@](C)(OC)[C@@H](O)[C@H](C)O2)[C@H](C)[C@@H](O[C@@H]2O[C@H](C)C[C@H](N(C)C)[C@H]2O)[C@](C)(OC)C[C@@H](C)C(=O)[C@H](C)[C@@H](O)[C@]1(C)O [CLARITHROMYCIN]	≤ 0.25	> 256	> 256	16 (≈ 21.4 µM)	256 (≈ 342 µM)	256 (≈ 342 µM)	≤ 0.25	> 256
CO[C@]1(C)C[C@@H](C)[C@H](OC(=O)c2ccc(C(F)(F)F)cc2)[C@H](C)CN(C)CCOC(=O)[C@H](C)C(=O)[C@H](C)[C@H]1O[C@@H]1O[C@H](C)C[C@H](N(C)C)[C@H]1OC(=O)c1ccc(C(F)(F)F)cc1	> 128	> 256	> 256	> 128	> 256	> 256	64 (≈ 72 µM)	> 256
